Reference: ChEMBL document CHEMBL4732200, “Synthesis and antiviral activity of a series of novel quinoline derivatives as anti-RSV or anti-IAV agents” (Eur J Med Chem, 2021)
Calls of active or inactive are those of the source. The calls are words filed in the database; no cut-off is given here.

Experiments:
[1] = test system: Respiratory syncytial virus; assay: Antiviral activity against RSV Long expressing mGFP infected in HEp-2 cells assessed as reduction in viral replication after 48 hrs by MTS assay; assay type: functional, organism-based; settings: human respiratory syncytial virus, HEp-2, 48 h
Method in brief: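 HEp-2 cells plated in 96-well plates; after 24 h, virus alone or virus plus compound added; 48 h incubation. MTS (2 mg/ml) added for 3 h at 37 °C, 5% CO2; absorbance read at 490 nm. Controls were mock-treated cells (uninfected, or infected without compound), with cell activity set as 100%.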

[2] = Cytotoxicity against human HEp-2 cells assessed as reduction in cell viability after 48 hrs by MTS assay; assay type: cell-based
[3] = Selectivity index, ratio of CC50 for cytotoxicity against human HEp-2 cells to IC50 for antiviral activity against RSV Long expressing mGFP infected in HEp-2 cells; assay type: toxicity, cell-based; settings: read-out: Ratio CC50/IC50
Influenza A virus [4] = assay: Antiviral activity against Influenza A virus A/WSN/33(H1N1) infected in human HEK-293T cells assessed as inhibition of viral replication after 48 hrs by CCK-8 assay; assay type: functional, organism-based; settings: A/WSN/1933(H1N1)
HEK-293T = assay: Cytotoxicity against human HEK-293T cells assessed as reduction in cell viability after 48 hrs by CCK-8 assay; assay type: cell-based
Method in brief: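 Cytotoxicity in 293T cells in 96-well plates incubated with compounds at six concentrations (top 200) for 48 h. CCK-8 solution added and OD read at 450 nm. DMSO-only cells served as control.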

[5] = Selectivity index, ratio of CC50 for cytotoxicity against human HEK-293T cells to IC50 for antiviral activity against Influenza A virus A/WSN/33(H1N1) […] cells; assay type: toxicity, cell-based; settings: read-out: Ratio CC50/IC50
Influenza A virus [6] = assay: Antiviral activity against Influenza A virus A/WSN/33(H1N1) infected in human HEK-293T cells assessed as inhibition of viral replication at 10 uM after 48 hrs by CCK-8 assay relative to control; assay type: functional, A/WSN/1933(H1N1); parameters: scale not given: the % may be the effect or the level left
Influenza A virus [7] = assay: Potency index, ratio of ribavirin IC50 to test compound IC50 for antiviral activity against Influenza A virus A/WSN/33(H1N1) infected in human HEK-293T cells; assay type: functional, A/WSN/1933(H1N1)
Influenza A virus [8] = assay: Antiviral activity against Influenza A virus A/WSN/33(H1N1) infected in human A549 cells assessed as inhibition of viral replication at 10 uM after 2 to 6 hrs; assay type: functional, organism-based; settings: A/WSN/1933(H1N1), time 2-6 hrs
[9] = (§1) Inhibition of Influenza A virus A/WSN/33(H1N1) RNA polymerase expressed in HEK-293T cells after 24 hrs by dual luciferase reporter gene assay; assay type: cell-based, HEK293T
Method in brief: (§2)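 HEK293T cells transfected with pCAGGS plasmids for PB2, PB1, PA and NP, plus a pol-driven firefly luciferase reporter and SV40-Renilla, with or without compound at the indicated concentrations. vRNA transcription read as firefly and Renilla luciferase at 24 h post-transfection.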

HEK293T = assay: as §1; assay type: cell-based; method in brief: as §2
[10] = test system: Respiratory syncytial virus; assay: Potency index, ratio of ribavirin IC50 to test compound IC50 for antiviral activity against RSV Long expressing mGFP infected in HEp-2 cells; assay type: functional

Row | SMILES | IC50 [1] [µM] | CC50 at 48 h [2] [µM] | selectivity ratio [3] | IC50 (Influenza A virus [4]) [µM] | IC50 (HEK-293T) [µM] | selectivity ratio [5] | Activity (Influenza A virus [6]) [%] | Ratio IC50 (Influenza A virus [7]) | Activity (Influenza A virus [8]) | IC50 [9] [µM] | inhibition (HEK293T) | Ratio IC50 [10]
1 | O=C(COc1cccc2ccc(Cl)nc12)NCc1ccccc1 | 20.7 | 528 | 25.6 |  |  |  |  |  |  |  |  | 
2 | O=C(COc1cccc2ccc(N3CCCC3)nc12)NCc1ccc(C(F)(F)F)cc1 | 27.8 | 327 | 11.8 | 36.1 | > 100 | > 2.77 |  |  |  |  |  | 
3 | O=C(COc1cccc2ccc(N3CCOCC3)nc12)NCc1ccccc1 | 36.1 | 46.2 | 1.28 |  |  |  |  |  |  |  |  | 
4 | CC(C)(C)OC(=O)N1CCN(c2ccc3cccc(OCC(=O)NCc4ccccc4)c3n2)CC1 | 16.9 | 1370 | 80.9 | 1.87 | > 100 | > 53.5 | >70 | 8.2 | Active | 1.93 | Dose-dependent effect | 
5 | c1cc(OCCCCCN2CCOCC2)c2nc(N3CCCC3)ccc2c1 | 31.3 | 173 | 5.52 | 32.4 | > 100 | > 3.08 |  |  |  |  |  | 
6 | CC(C)(C)OC(=O)N[C@@H]1CCN(c2ccc3cccc(OCC(=O)NCc4ccccc4)c3n2)C1 | 35.3 | 58.6 | 1.66 | 4.99 | 49.9 | 9.99 | >70 |  |  |  |  | 
7 | c1cc(OCCCN2CCOCC2)c2nc(N3CCCC3)ccc2c1 | 14.1 | 552 | 39.2 | 50.7 | > 100 | > 1.97 |  |  |  |  |  | 
8 | O=C(COc1cccc2ccc(N3CCCC3)nc12)NC12CC3CC(CC(C3)C1)C2 |  |  |  | 11.5 | > 100 | > 8.73 |  |  |  |  |  | 
9 | CS(=O)(=O)c1ccc(CNC(=O)COc2cccc3ccc(N4CCCC4)nc23)cc1 | 221 | 1360 | 6.14 |  |  |  |  |  |  |  |  | 
10 | O=C(COc1cccc2ccc(N3CCCC3)nc12)NCc1cccc(F)c1 | 2920 | 444 | 0.15 |  |  |  |  |  |  |  |  | 
11 | COc1cccc(CNC(=O)COc2cccc3ccc(N4CCCC4)nc23)c1 | 6.93 | 74.3 | 10.7 |  |  |  |  |  |  |  |  | 2.5
12 | O=C(COc1cccc2ccc(N3CCCC3)nc12)Nc1ccccc1 | 16.5 | 304 | 18.4 |  |  |  |  |  |  |  |  | 
13 | O=C(COc1cccc2ccc(N3CCCC3)nc12)NCc1ccco1 | 22.9 | 249 | 10.9 |  |  |  |  |  |  |  |  | 
14 | O=C(COc1cccc2ccc(N3CCCC3)nc12)NCc1ccccc1 | 55.8 | 540 | 9.68 | 13.3 | > 100 | > 7.5 |  |  |  |  |  | 
15 | O=C(COc1cccc2ccc(N3CCCCC3)nc12)NCc1ccccc1 | 26.1 | 1740 | 66.7 |  |  |  |  |  |  |  |  | 
16 | O=C(COc1cccc2ccc(N3CCCC3)nc12)NCc1ccc(F)cc1 | 4.41 | 2130 | 483 |  |  |  |  |  |  |  |  | 2.5

Row | SMILES | IC50 [1] [µM] | CC50 at 48 h [2] [µM] | selectivity ratio [3] | IC50 (Influenza A virus [4]) [µM] | IC50 (HEK-293T) [µM] | selectivity ratio [5] | Activity (Influenza A virus [6]) [%] | Ratio IC50 (Influenza A virus [7]) | Activity (Influenza A virus [8]) | IC50 [9] [µM] | inhibition (HEK293T) | Ratio IC50 [10]
17 | CC(C)(C)OC(=O)N[C@H]1CCN(c2ccc3cccc(OCC(=O)NCc4ccccc4)c3n2)C1 | 4.57 | 43.8 | 9.59 | 5.11 | 58 | 11.3 | >70 |  |  |  |  | 2.5
18 | CCOc1ccccc1NC(=O)COc1cccc2ccc(N3CCCC3)nc12 | 33.2 | 1040 | 31.5 |  |  |  |  |  |  |  |  | 
19 | O=C(COc1cccc2ccc(N3CCCC3)nc12)NCc1ccc(Br)cc1 |  |  |  | 42.3 | > 100 | > 2.36 |  |  |  |  |  | 
20 | CCOC(=O)COc1cccc2ccc(N3CCCC3)nc12 | 16.4 | 826 | 50.3 |  |  |  |  |  |  |  |  | 
21 | O=C(COc1cccc2ccc(N3CCCC3)nc12)NCC1CC1 | 29 | 580 | 20 |  |  |  |  |  |  |  |  | 
22 | c1cc(OCCCCN2CCOCC2)c2nc(N3CCCC3)ccc2c1 | 11.6 | 691 | 59.6 |  |  |  |  |  |  |  |  | 
23 | O=C(COc1cccc2ccc(N3CCCC3)nc12)NCc1ccc(Cl)cc1 | 39.2 | 245 | 6.26 |  |  |  |  |  |  |  |  | 
24 | O=C(COc1cccc2ccc(N3CCCC3)nc12)NCc1ccccc1Br | 182 | 312 | 1.71 |  |  |  |  |  |  |  |  | 
25 | CCOc1ccccc1CNC(=O)COc1cccc2ccc(N3CCCC3)nc12 | 45.7 | 113 | 2.48 | 7.46 | > 100 | > 13.4 |  |  |  |  |  | 
26 | CNc1ccc2cccc(OCC(=O)NCc3ccccc3)c2n1 | 10.3 | 94.8 | 9.2 |  |  |  |  |  |  |  |  | 
27 | CN(C)c1ccc2cccc(OCC(=O)NCc3ccccc3)c2n1 | 3.1 | 168 | 54.1 | 14.2 | > 100 | > 7.02 |  |  |  |  |  | 2.5
28 | COc1ccc(CNC(=O)COc2cccc3ccc(N4CCCC4)nc23)cc1 | 3.7 | 2490 | 673 |  |  |  |  |  |  |  |  | 2.5
29 | CN1CCN(c2ccc3cccc(OCC(=O)NCc4ccccc4)c3n2)CC1 | 19.3 | 264 | 13.7 | 9.87 | > 100 | > 10.1 |  |  |  |  |  | 
30 | NC(=O)c1ncn([C@@H]2O[C@H](CO)[C@@H](O)[C@H]2O)n1 [RIBAVIRIN] | 17.3 | 3040 | 175 |  | > 100 | > 6.51 |  |  |  |  |  | 
31 | O=C(COc1cccc2ccc(N3CCCC3)nc12)NCc1cccc(Cl)c1 | 30.2 | 73 | 2.41 |  |  |  |  |  |  |  |  | 
